Screening results deposited in PubChem BioAssay by The Scripps Research Institute Molecular Screening Center.
Only some compounds are listed: those with a hit (about 2.7% of all), similar ones and a draw of the others.
OXTR potentiator: human OXTR potentiators, primary screen, fluorescence, CHO-OTR cells, Fluo-8 calcium; activation, % at 3 µM; Fluo-8 calcium fluorescence, potentiator mode; 0% = oxytocin EC15, 100% = EC100; AID 2445, 2010; 320,000 compounds, 0.061% hits; Oxytocin receptor (Homo sapiens), P30559;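 active = activation above that plate's cutoff, the mean activation of tested compounds plus 3 SD, cut at about 6.6% in these data, passing the limit was not always enough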;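 also: 100% uses oxytocin at 75 nM as the full agonist control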
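System: human OTR in CHO cells / Also added: sub-maximal oxytocin, roughly EC15 / Control set: EC15 oxytocin low, 75 nM oxytocin high / Schedule: 6 min compound pre-incubation at room temperature, 100 s kinetic read / Compound: single-point 3.0 µM / Replication: singlicate / Technique: Fluo-8 calcium dye fluorescence / Read-out basis: % activation of max/min ratio relative to oxytocin controls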
OX1R antag-1: OX1R (HCRTR1) antagonists, primary screen, fluorescence, CHO/OX1R cells, Fluo-8 calcium, orexin A. Orexin/Hypocretin receptor type 1 (Homo sapiens), O43613. Fluo-8 calcium fluorescence. inhibition, % at 5 µM. 330,000 compounds, 0.43% hits;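 active = inhibition above its plate's threshold, mean inhibition of all tested compounds on the plate plus 3 SD, cut at about 37% in these data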;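 also: 0% = orexin A challenge wells and 100% = SB-334867-A antagonist wells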
OXTR agonist: human OXTR agonists, primary screen, fluorescence, CHO-OTR cells, Fluo-8 calcium; Oxytocin receptor (Homo sapiens), P30559; Fluo-8 calcium fluorescence; normalized: DMSO 0%, oxytocin 100%; activation, % at 3 µM; 320,000 compounds, 0.32% hits; AID 2435, 2010;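 active = activation above the mean of all tested compounds plus 3 SD, cutoff set per screening run, cut at about 20% in these data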;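 also: peak over basal fluorescence ratio from a 100 s FLIPR kinetic read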
OX1R antag-2: antagonists of human orexin 1 receptor (OX1R); OX1R-expressing cells, FRET antagonist read-out; inhibition, % at 6.6 µM; 330,000 compounds, 1.8% hits; in the data active = inhibition mostly above about 38%, no sharp cut-off; inactive = mostly below about 40%;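 also: 0% = agonist challenge alone and 100% = reference antagonist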
CHO parental Ca: ATP-evoked calcium signal inhibitors, parental CHO, primary screen, counter-screen for OX1R antagonist project, cell-based, fluorescence, Fluo-8 calcium dye | parental CHO-K1, ATP-induced calcium, Fluo-8 fluorescence | inhibition, % at 5.6 µM | 330,000 compounds, 0.63% hits | AID 463079, 2010;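 active = inhibition above that plate's mean sample inhibition plus 3 SD, cut at about 26% in these data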;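 also: 0% = ATP-challenged DMSO wells and 100% = DMSO wells without ATP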
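Measured by: calcium-sensitive Fluo-8 fluorescence / Test system: CHO parental line / Controls: ATP-challenged DMSO wells low, unchallenged DMSO wells high / Measure: % inhibition / Compound: single nominal dose of 5.6 µM per compound / Replicates: single well per compound, no replicates / Reagent: ATP as calcium-mobilizing challenge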
V1R ag counter: agonists of human V1a receptor, primary screen, counter-screen for OXTR agonist project, fluorescence, CHO-V1R cells; Vasopressin V1a receptor (Homo sapiens), P37288; Fluo-8 calcium fluorescence, agonist mode; 0% DMSO, 100% 3 nM vasopressin; activation, % at 3 µM; 320,000 compounds, 0.25% hits;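 active = activation above the mean activation of all tested compounds plus 3 SD, per screening run, cut at about 20% in these data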;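 also: signal is peak over basal fluorescence ratio across a 100 second FLIPR read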
Target sequence (P37288 whole entry, looked up): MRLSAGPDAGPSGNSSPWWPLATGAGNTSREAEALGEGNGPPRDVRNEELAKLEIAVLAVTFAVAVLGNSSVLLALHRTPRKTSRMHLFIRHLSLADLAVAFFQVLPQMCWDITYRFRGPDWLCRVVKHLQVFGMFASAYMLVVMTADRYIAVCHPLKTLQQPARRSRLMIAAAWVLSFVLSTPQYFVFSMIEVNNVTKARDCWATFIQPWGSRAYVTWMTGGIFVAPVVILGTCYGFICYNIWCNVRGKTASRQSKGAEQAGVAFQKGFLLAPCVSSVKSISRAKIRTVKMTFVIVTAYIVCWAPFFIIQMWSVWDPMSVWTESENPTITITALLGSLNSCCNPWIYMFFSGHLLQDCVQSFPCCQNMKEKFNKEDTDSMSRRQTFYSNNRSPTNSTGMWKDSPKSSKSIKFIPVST
OX1R HTRF confirm: OX1R (HCRTR1) antagonists, confirmation, cell-based, HTRF. shares compounds with OX1R antag-2. OX1R-expressing cells, HTRF antagonist assay. inhibition, % at 6.6 µM. 1,800 compounds, 49% hits. AID 492964, 2010; in the data active = inhibition above about 55%;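 also: CHO cells expressing OX1R stimulated with orexin A at about EC80; 0% = agonist challenge alone and 100% = reference antagonist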
CHO-K1 HTRF cnt: signal inhibition in parental CHO-K1 cells, counter-screen for OX1R antagonist project, cell-based, HTRF. shares compounds with OX1R antag-2. HTRF counterscreen. inhibition, % at 6.6 µM. 1,800 compounds, 48% hits. AID 493232, 2011; in the data active = inhibition above about 17%;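 also: 0% = agonist challenge with vehicle and 100% = vehicle alone without agonist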
* hit, by the source's call; / = no result given.

SMILES	OXTR potentiator	OX1R antag-1	OXTR agonist	OX1R antag-2	CHO parental Ca	V1R ag counter	OX1R HTRF confirm	CHO-K1 HTRF cnt
COc1ccc(C)cc1S(=O)(=O)N(C)CC(=O)NCc1ccccn1	-12.8	-2.0	-0.1	11.0	1.8	-0.3	/	/
O=C(COc1ncnc2ccccc12)NC1CCCCC1	-3.3	-12.3	0.4	2.4	1.6	1.8	/	/
O=C(CCNC(=O)c1ccco1)Nc1ccc(Cl)c(C(F)(F)F)c1	-10.7	3.5	7.2	6.0	2.0	7.0	/	/
COc1ccc(C(C(=O)NC2CCCC2)N(CCCO)C(=O)c2snc(C(N)=O)c2N)cc1 (configuration not stated)	-6.9	-20.8	1.2	121.0*	-17.6	2.0	20.3	-2.9
O=C(NCc1ccco1)Nc1ccc2nsnc2c1	-11.7	-14.8	0.6	96.4*	-3.5	0.3	25.3	0.7
Cc1ccnc(NC(=O)c2ccc([N+](=O)[O-])o2)c1	3.0	-20.3	-0.5	94.0*	-3.2	0.2	51.3	68.2*
Cc1ccc(NC(=O)CCNC(=O)c2ccc(Cl)cc2)cc1C	-9.8	-20.4	-0.6	-3.5	-16.9	0.9	/	/
CN(C)c1ccc(/C=c2\sc3n(c2=O)CCCN=3)cc1	-19.0	-13.4	6.4	116.2*	-10.8	9.0	35.9	30.8*
O=C(NNc1c2ccccc2nc2ccccc12)c1ccccc1O	-15.9	0.9	2.1	84.1*	4.3	3.6	61.0*	1.1
Oc1ccc(N=Nc2ccc(Br)cc2)c(O)c1	-19.1	-8.7	1.1	1.8	4.6	1.7	/	/
O=C(CCC(=O)N1CCOc2ccccc21)Nc1cc(F)ccc1F	-9.0	-13.1	0.6	10.2	-11.0	0.4	/	/
Clc1ccccc1C1CC(c2ccccc2)Nc2ncnn21 (configuration not stated)	-5.2	-16.0	0.0	78.8*	-6.8	0.4	21.6	0.7
O=S(=O)(Nc1c(O)ccc2ccccc12)c1cccc2ccccc12	-1.8	19.4	-0.2	80.1*	-4.9	-0.4	77.7*	0.5
COc1cc(/C=N/N(c2ccccc2)c2ccccc2)ccc1O	-7.7	-19.1	-2.1	5.2	-16.4	-0.4	/	/
COc1cccc(Nc2ncnc3c2cnn3-c2cccc(C)c2)c1	-2.3	8.2	-0.4	91.9*	-9.6	0.2	45.5	0.4
CCN(CCCNC(=O)C1CCN(S(=O)(=O)c2cccc3nonc23)CC1)Cc1ccccc1	-10.9	-15.9	-1.0	91.7*	-11.9	-0.1	29.1	43.8*
COc1ccccc1Cn1c(C)nc2ccccc21	-14.6	-25.2	5.3	5.2	-14.1	7.7	/	/
CC(C)(C)c1cc[n+](-c2nc([O-])sc2C=O)cc1	-0.7	18.8	-0.1	79.4*	-7.7	1.1	72.5*	74.4*
CC(=O)c1ccc(S(=O)(=O)N2CCN(c3nc(-c4cccnc4)nc4ccccc34)CC2)cc1	-4.0	-24.5	2.5	10.2	-26.8	0.5	/	/
COc1ccccc1CNC(=O)c1cccc(S(=O)(=O)N2CCN(c3ccc(F)cc3)CC2)c1	-5.3	6.7	5.4	2.0	-5.1	11.1	/	/
CCOC(=O)c1ccc([N+](=O)[O-])c(CS(=O)(=O)c2ccc(Cl)cc2)c1	-21.2	-17.4	2.8	15.6	-4.5	4.4	/	/
Cc1ccc(S(=O)(=O)n2nc(-n3c(C)ccc3C)c3c(F)cccc32)c2ccccc12	-8.6	-2.0	-1.2	1.2	-8.3	-0.2	/	/
O=C(c1ccccc1F)N(Cc1nc2ccccc2c(=O)[nH]1)C1CCCC1	-8.4	-19.6	-1.4	33.3	-19.6	-0.9	/	/
CCOc1ccccc1C(=O)Nc1ccccc1O	-6.1	-18.7	-0.2	18.4	-12.5	-0.7	/	/
O=C(O)/C=C/C(=O)Nc1ccc2c(c1)C(=O)c1ccccc1C2=O	-0.9	-2.9	-0.3	82.7*	-4.7	0.7	41.0	49.9*
SMILES	OXTR potentiator	OX1R antag-1	OXTR agonist	OX1R antag-2	CHO parental Ca	V1R ag counter	OX1R HTRF confirm	CHO-K1 HTRF cnt
COc1ccccc1NC(=O)Cn1c(C)cc(=O)c2cccc(OC)c21	-18.2	-3.0	6.3	17.5	-5.2	7.2	/	/
Cc1nnc(N/N=C/c2ccccc2O)n1N	-9.2	-16.7	7.6	160.1*	-5.0	-0.2	39.6	16.1
O=C(CN1C(=O)c2cccc3cccc(c23)C1=O)N1CCOCC1	-4.0	-17.2	-0.5	104.3*	-7.7	0.0	47.1	86.9*
Cc1nc(C)n(CC(=O)N2CCCC(C(=O)c3cccc4ccccc34)C2)n1 (configuration not stated)	-2.4	-20.9	-1.7	24.5	-22.4	-1.6	/	/
N=c1c(C(=O)NCCc2ccccc2)cc2c(=O)n3ccccc3nc2n1Cc1ccco1	-8.2	-34.2	1.5	22.8	-30.2	1.6	/	/
COc1ccc(/C=C(\NC(=O)c2ccc(C)cc2)C(=O)Nc2c(C)n(C)n(-c3ccccc3)c2=O)cc1	0.0	-15.4	-0.5	27.1	-16.3	0.1	/	/
COc1cc(/C=C2\CCCc3c2nc2ccccc2c3C(=O)O)cc([N+](=O)[O-])c1O	-8.2	-0.9	1.0	59.2	-5.7	-0.4	/	/
CC(=O)Nc1ccc2c(c1)C(=O)c1ccccc1C2=O	-14.2	-5.5	-0.1	102.2*	0.4	0.3	69.8*	39.4*
COc1ccc(C(=O)Oc2cccc(Nc3ncnc4ccccc34)c2)cc1OC	-20.9	14.0	12.4	83.8*	3.0	9.1	50.3	10.9
CC(C)Cn1[nH]c2c3c(ccc2c1=O)C(=O)c1ccccc1C3=O	-2.0	-22.8	-1.6	135.2*	-24.8	-2.0	36.6	33.3*
N#CC1=C(N)Oc2c(ccc3cccnc23)C1c1cccnc1 (configuration not stated)	-10.5	-31.1	0.0	96.1*	-20.0	0.5	24.4	8.3
CCCS(=O)(=O)N1CCCC(C(=O)NCCCN(Cc2ccccc2)C(C)C)C1 (configuration not stated)	-0.9	-25.8	0.4	107.2*	-21.5	-0.4	10.3	1.8
Cc1ccc(S(=O)(=O)N2[C@@H](c3ccccc3)C(C(=O)O)=CC[C@H]2c2ccc(Cl)cc2)cc1	-21.6	14.2	0.3	77.9*	-11.6	5.0	53.4	0.9
Cc1cccc(C(=O)OCC(=O)NC(=O)NCc2ccccc2)c1	3.2	-25.4	-0.9	1.0	-1.3	-0.1	/	/
